Results taken from ChEMBL document CHEMBL3259739, “Synthesis and structure-activity relationship of trisubstituted thiazoles as Cdc7 kinase inhibitors” (Eur J Med Chem, 2014).
Each block holds one compound with its values, some of them ahead of it. The source made the active and inactive calls.

Experiments:
[1] = system: rat MDR1; test: Apparent permeability of the compound in pig LLC-PK1 cells expressing rat MDR1; type: ADME, cell-based, Sus scrofa
[2] = biological target: T1, CDC7/DBF4 (Cell division cycle 7-related protein kinase/Activator of S phase kinase) (Homo sapiens) (UniProt Q9UBU7+O00311); test: Competitive inhibition of Cdc7/Dbf4 (unknown origin) using ATP as substrate by Michaelis-Menton/double-reciprocal plot analysis; type: protein-complex assay
Outline: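 AlphaScreen with 6 nM Cdc7/Dbf4 and 10 nM biotinylated His/avitag MCM2 (aa1-467) substrate. Phospho-Ser53 MCM2 detected with antibody-bound Protein A acceptor and streptavidin donor beads. Rates fitted by Michaelis–Menten and double-reciprocal plots.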

[3] = biological target: T2, CDC7/DBF4 (Cell division cycle 7-related protein kinase/Activator of S phase kinase) (Homo sapiens, UniProt O00311); test: Inhibition of Cdc7/Dbf4 (unknown origin) using 3 uM of ATP as substrate by AlphaScreen assay; type: protein-complex assay
[4] = Efflux ratio of permeability of the compound in pig LLC-PK1 cells; type: ADME, cell-based, Sus scrofa
[5] = system: MDR1; test: Efflux ratio of permeability of the compound in pig LLC-PK1 cells expressing MDR1; type: ADME, cell-based, Sus scrofa
[6] = system: MDR1; test: Apparent permeability of the compound in pig LLC-PK1 cells expressing MDR1; type: ADME, cell-based, Sus scrofa
[7] = biological target: T2, CDC7/DBF4 (Cell division cycle 7-related protein kinase/Activator of S phase kinase); test: Inhibition of Cdc7/Dbf4 (unknown origin) using 0.75 uM of ATP as substrate by AlphaScreen assay; type: protein-complex assay
Outline: (§1)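 Mechanism-of-action AlphaScreen run with 6 nM Cdc7/Dbf4 and 10 nM biotinylated MCM2 substrate. […] Reaction time was 2 h. Phospho-Ser53 MCM2 was read by antibody-bound acceptor beads with streptavidin donor beads. Rates and Ki were fitted to a competitive inhibition model.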

[8] = biological target: T2, CDC7/DBF4 (Cell division cycle 7-related protein kinase/Activator of S phase kinase); test: Inhibition of Cdc7/Dbf4 (unknown origin) using 0.188 uM of ATP as substrate by AlphaScreen assay; type: protein-complex assay; outline: as §1
[9] = system: rat MDR1; test: Efflux ratio of permeability of the compound in pig LLC-PK1 cells expressing rat MDR1; type: ADME, cell-based, Sus scrofa
[10] = biological target: T2, CDC7/DBF4 (Cell division cycle 7-related protein kinase/Activator of S phase kinase); test: Inhibition of Cdc7/Dbf4 (unknown origin) using 54 uM of ATP as substrate by AlphaScreen assay; type: protein-complex assay
[11] = biological target: T2, CDC7/DBF4 (Cell division cycle 7-related protein kinase/Activator of S phase kinase); test: Inhibition of Cdc7/Dbf4 (unknown origin) using 18 uM of ATP as substrate by AlphaScreen assay; type: protein-complex assay
[12] = AUC (0 to t) in Sprague-Dawley rat at 2 mg/kg, iv; type: ADME, organism-based; parameters: dose 2 mg/kg, route intravenous; conditions: plasma
[13] = system: Mus musculus; test: Inhibition of Cdc7/Dbf4 in NCR nude mouse xenografted with human HCT116 cells assessed as reduction of phosphorylated MCM2 level in tumor at 50 mg/kg, iv after 6 hrs; type: functional; conditions: HCT-116, 6 h
Outline: (§2)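 Female athymic NCR/nu mice, 4–6 weeks old, bearing subcutaneous HCT-116 xenografts (5 × 10^6 cells in Matrigel) grown to about 250 mm3. Single iv dose formulated in 20% HPbCD, 1% HPMC, 1% PluronicF68, pH7 at 10 mg/ml; three mice per group. Tumors were homogenized in Tris lysis buffer with protease and phosphatase inhibitors. MSD capture with total MCM2 antibody, then phospho-Ser53 or total MCM2 detection by chemiluminescence; inhibition taken from the phospho/total ratio.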

[14] = biological target: T2, CDC7/DBF4 (Cell division cycle 7-related protein kinase/Activator of S phase kinase); test: Inhibition of Cdc7/Dbf4 (unknown origin) using 6 uM of ATP as substrate by AlphaScreen assay; type: protein-complex assay
[15] = biological target: T2, CDC7/DBF4 (Cell division cycle 7-related protein kinase/Activator of S phase kinase); test: Inhibition of Cdc7/Dbf4 (unknown origin) using 0.111 uM of ATP as substrate by AlphaScreen assay; type: protein-complex assay
[16] = Fraction unbound in mouse plasma; type: ADME, cell-free
[17] = Terminal half life in Sprague-Dawley rat at 5 mg/kg, po; type: ADME, organism-based; parameters: dose 5 mg/kg, route oral; conditions: in vivo, read-out: beta t1/2 (converted)
Outline: (§3)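 Male Sprague-Dawley rats given 5 mg/kg orally in 2% HPMC, 1% Tween80, pH2 (an iv arm received 2 mg/kg in DMSO). Plasma was sampled from 0.25 to 24 h and analyzed by LC/MS.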

[18] = system: Mus musculus; test: Inhibition of Cdc7/Dbf4 in NCR nude mouse xenografted with human HCT116 cells assessed as reduction of phosphorylated MCM2 level in tumor at 150 mg/kg, iv after 6 hrs; type: functional; conditions: HCT-116, 6 h; outline: as §2
[19] = biological target: T2, CDC7/DBF4 (Cell division cycle 7-related protein kinase/Activator of S phase kinase); test: Inhibition of Cdc7/Dbf4 (unknown origin) using 0.025 uM of ATP as substrate by AlphaScreen assay; type: protein-complex assay
[20] = system: Plasma; test: Unbound plasma concentration in NCR nude mouse xenografted with human HCT116 cells at 150 mg/kg, iv after 1 hr; type: ADME, organism-based, HCT-116; parameters: dose 150 mg/kg, route intravenous; conditions: in vivo
Outline: (§4)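 HCT-116 xenograft NCR/nu mice (three per group) were given a single iv dose in 20% HPbCD, 1% HPMC, 1% PluronicF68, pH7 at 10 mg/ml. Plasma collected at the time points was measured by LC/MS. Values were converted to unbound concentrations using percent plasma protein binding in mouse serum.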

[21] = biological target: T2, CDC7/DBF4 (Cell division cycle 7-related protein kinase/Activator of S phase kinase); test: Inhibition of Cdc7/Dbf4 (unknown origin) using 0.222 uM of ATP as substrate by AlphaScreen assay; type: protein-complex assay
[22] = biological target: T2, CDC7/DBF4 (Cell division cycle 7-related protein kinase/Activator of S phase kinase); test: Inhibition of Cdc7/Dbf4 (unknown origin) using 2 uM of ATP as substrate by AlphaScreen assay; type: protein-complex assay
[23] = Mean residence time in Sprague-Dawley rat at 2 mg/kg, iv; type: ADME, organism-based; parameters: dose 2 mg/kg, route intravenous; conditions: in vivo
[24] = Volume of distribution at steady state in Sprague-Dawley rat at 2 mg/kg, iv; type: ADME, organism-based; parameters: dose 2 mg/kg, route intravenous; conditions: in vivo, read-out: Vdss
[25] = biological target: T2, CDC7/DBF4 (Cell division cycle 7-related protein kinase/Activator of S phase kinase); test: Inhibition of Cdc7/Dbf4 (unknown origin) using 1 uM of ATP as substrate by AlphaScreen assay; type: protein-complex assay
[26] = biological target: T2, CDC7/DBF4 (Cell division cycle 7-related protein kinase/Activator of S phase kinase); test: Inhibition of Cdc7/Dbf4 (unknown origin) using 0.074 uM of ATP as substrate by AlphaScreen assay; type: protein-complex assay
[27] = system: Mus musculus; test: Inhibition of Cdc7/Dbf4 in NCR nude mouse xenografted with human HCT116 cells assessed as reduction of phosphorylated MCM2 level in tumor at 150 mg/kg, iv after 3 hrs; type: functional; conditions: HCT-116, 3 h; outline: as §2
[28] = AUC (0 to infinity) in Sprague-Dawley rat at 5 mg/kg, po; type: ADME, organism-based; parameters: time infinity, dose 5 mg/kg, route oral; conditions: plasma
[29] = biological target: T2, CDC7/DBF4 (Cell division cycle 7-related protein kinase/Activator of S phase kinase); test: Inhibition of Cdc7/Dbf4 (unknown origin) using 0.667 uM of ATP as substrate by AlphaScreen assay; type: protein-complex assay
[30] = Oral bioavailability in Sprague-Dawley rat at 5 mg/kg; type: ADME, organism-based; conditions: in vivo; outline: as §3
[31] = Cmax in Sprague-Dawley rat at 5 mg/kg, po; type: ADME, organism-based; parameters: dose 5 mg/kg, route oral; conditions: in vivo
[32] = biological target: T2, CDC7/DBF4 (Cell division cycle 7-related protein kinase/Activator of S phase kinase); test: Inhibition of Cdc7/Dbf4 (unknown origin) using 27 uM of ATP as substrate by AlphaScreen assay; type: protein-complex assay
[33] = Clearance in Sprague-Dawley rat at 2 mg/kg, iv; type: ADME, organism-based; parameters: dose 2 mg/kg, route intravenous; conditions: in vivo
[34] = system: Plasma; test: Unbound plasma concentration in NCR nude mouse xenografted with human HCT116 cells at 150 mg/kg, iv after 6 hrs; type: ADME, organism-based, HCT-116; parameters: dose 150 mg/kg, route intravenous; conditions: in vivo; outline: as §4
[35] = biological target: T1, CDC7/DBF4 (Cell division cycle 7-related protein kinase/Activator of S phase kinase) (Homo sapiens); test: Inhibition of Cdc7/Dbf4 in human HCT116 cells assessed as reduction of MCM2 phosphorylation after 14 hrs; type: cell-based; conditions: HCT-116
Outline: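 HCT-116 cells were exposed to inhibitor across a 22-point dose response for 14 h. They were then immunostained for phospho-serine MCM2 using an Alexa Fluor 488 secondary, with a Hoechst nuclear counterstain. The percentage of cells with phospho-MCM2 signal above a threshold was scored by high-content imaging, and IC50 values were derived from that.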

[36] = biological target: T1, CDC7/DBF4 (Cell division cycle 7-related protein kinase/Activator of S phase kinase) (Homo sapiens); test: Ratio of IC50 for Cdc7/Dbf4 in human HCT116 cells to IC50 for Cdc7/Dbf4 (unknown origin); type: cell-based; conditions: HCT-116

Papp [1]: ≥ 8.9 ×10⁻⁶ cm/s
inhibition [2]: Active
IC50 [3]: 419 nM
efflux ratio [4]: 1
efflux ratio [5]: 1
Papp [6]: ≥ 8.9 ×10⁻⁶ cm/s
IC50 [7]: 316 nM
IC50 [8]: 547 nM
efflux ratio [9]: 1
Compound: CCOC(=O)c1sc(-c2ccncc2)nc1O

Compound: NC(=O)c1sc(-c2ccnc(N)n2)nc1-c1ccc(Cl)cc1Cl
IC50 [10]: 86 nM
IC50 [11]: 23 nM
AUC(0-t) [12]: 518 ng·h/mL
inhibition in vivo at 50 mg/kg [13]: 20%
IC50 [14]: 13 nM
IC50 [15]: 29 nM
fraction unbound [16]: 0.09
half-life [17]: 3.73 h
inhibition in vivo at 150 mg/kg [18]: 31%
IC50 [19]: 40 nM
Cp(f) [20]: 5000 nM
IC50 [21]: 35 nM
IC50 [22]: 10 nM
MRT [23]: 1.15 h
Vd [24]: 4.43 L/kg
IC50 [25]: 10 nM
IC50 [26]: 64 nM
inhibition in vivo at 150 mg/kg [27]: 38%
AUC(0-inf) [28]: 85.7 ng·h/mL
IC50 [29]: 14 nM
bioavailability [30]: 6.58%
Cmax [31]: 13 ng/mL
IC50 [32]: 44 nM
clearance [33]: 64.8 mL/min/kg
Cp(f) [34]: > 1000 nM
IC90 [35]: 6370 nM

Ratio IC50 [36]: > 30
Compound: COc1ccc(-c2nc(-c3ccnc(N)n3)sc2C(N)=O)c(Cl)c1
